Data from ChEMBL document CHEMBL2163334, “Discovery of highly potent and selective pan-Aurora kinase inhibitors with enhanced in vivo antitumor therapeutic index” (J Med Chem, 2012).
The source made the active and inactive calls. No cut-off for these calls is given here.

Assays:
[1] = test system: HCT-116; experiment: Antiproliferative activity against human HCT116 cells after 72 hrs by BrdU-based ELISA; format: functional, cell-based; settings: HCT-116, 72 h
Method in brief: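 HCT-116 cells in McCoy's 5A with 10% FBS and pen/strep, seeded 800 cells/well, left overnight at 37 °C, 5% CO2. Nine-point 3-fold serial dilutions in DMSO added for 72 h; BrdU colorimetric ELISA read at 450 and 690 nm. IC50 is the concentration halving proliferation; duplicate runs averaged.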

[2] = target: T1, Aurora kinase B (Homo sapiens, UniProt Q96GD4); experiment: Binding affinity to Aurora kinase B catalytic domain by competition binding assay
T1 sequence (Q96GD4 whole entry, the tested form may be a part): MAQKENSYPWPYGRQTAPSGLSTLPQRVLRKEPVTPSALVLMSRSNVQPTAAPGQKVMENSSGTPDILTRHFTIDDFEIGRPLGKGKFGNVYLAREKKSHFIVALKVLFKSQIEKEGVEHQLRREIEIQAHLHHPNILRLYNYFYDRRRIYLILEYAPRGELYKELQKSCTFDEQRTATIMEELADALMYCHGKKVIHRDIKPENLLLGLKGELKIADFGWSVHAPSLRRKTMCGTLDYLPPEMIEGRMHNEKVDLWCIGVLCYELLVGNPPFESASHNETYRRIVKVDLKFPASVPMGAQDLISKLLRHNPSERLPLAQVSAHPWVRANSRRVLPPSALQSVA

[3] = target: T2, Aurora kinase A (Homo sapiens, UniProt O14965); experiment: Binding affinity to Aurora kinase A catalytic domain by competition binding assay
T2 sequence (O14965 whole entry): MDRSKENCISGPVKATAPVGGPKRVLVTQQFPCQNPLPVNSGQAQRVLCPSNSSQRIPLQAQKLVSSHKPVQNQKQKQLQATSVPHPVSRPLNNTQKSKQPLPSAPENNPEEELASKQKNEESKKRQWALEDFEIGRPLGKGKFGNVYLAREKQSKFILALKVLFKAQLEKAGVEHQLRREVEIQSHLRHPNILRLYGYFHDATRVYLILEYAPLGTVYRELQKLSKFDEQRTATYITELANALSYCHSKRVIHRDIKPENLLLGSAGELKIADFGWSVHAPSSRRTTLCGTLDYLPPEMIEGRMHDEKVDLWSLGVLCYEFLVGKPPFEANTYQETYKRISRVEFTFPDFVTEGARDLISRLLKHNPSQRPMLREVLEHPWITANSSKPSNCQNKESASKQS

[4] = target: T1, Aurora kinase B; experiment: Inhibition of Aurora kinase B-mediated histone H3 Ser10 phosphorylation in human HCT116 cells after 2 hrs by sandwich ELISA; format: cell-based, HCT-116
Method in brief: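 HCT-116 cells seeded 4 × 10⁴/well, 4-6 h at 37 °C, then arrested overnight (16-18 h) with nocodazole at 66 ng/mL final. Treated 2 h with nine-point 3-fold dilutions in DMSO; lysed with phosphatase inhibitor, phospho-H3 (Ser10) sandwich ELISA read at 450 nm. IC50 = 50% inhibition of phosphorylation; duplicate runs averaged.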

[5] = Volume of distribution in Nu/Nu rat at 3 mg/kg, iv administered using TPPW as vehicle; format: ADME, organism-based; parameters: dose 3 mg/kg, route intravenous; settings: in vivo
Method in brief: (§1)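 Plasma from K3 EDTA blood at 5, 15, 30 min, 1, 2, 4, 6, 24 h; acetonitrile extraction with internal standard, LC-MS/MS on C8 column, 5-95% ACN gradient with 0.05% formic acid.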

[6] = Clearance in Sprague-Dawley rat at 1 mg/kg, iv administered using PEG400/water as vehicle; format: ADME, organism-based; parameters: dose 1 mg/kg, route intravenous; settings: in vivo
Method in brief: (§2)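 SD rats fasted overnight, given 1 mg/kg iv in PEG400/water (3:1, v/v); three per arm. Blood into K3 EDTA at 5, 15, 30 min, 1, 2, 4, 6, 24 h, spun at 4 °C; plasma extracted with six volumes acetonitrile plus internal standard and quantified by LC-MS/MS (C8 column, formic acid/ACN gradient).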

[7] = Clearance in athymic Nu/Nu rat at 10 mg/kg, iv administered using TPPW as vehicle; format: ADME, organism-based; parameters: dose 10 mg/kg, route intravenous; settings: in vivo; method in brief: as §1
[8] = Protein binding in plasma; format: ADME, cell-free; settings: read-out: PPB
[9] = target: T2, Aurora kinase A; experiment: Inhibition of Aurora kinase A autophosphorylation in human HEK293 cells after 2 hrs by phosphor antibody readout assay; format: cell-based
[10] = Volume of distribution in Nu/Nu rat at 10 mg/kg, iv administered using TPPW as vehicle; format: ADME, organism-based; parameters: dose 10 mg/kg, route intravenous; settings: in vivo; method in brief: as §1
[11] = AUC (0 to infinity) in Nu/Nu rat at 10 mg/kg, iv administered using TPPW as vehicle; format: ADME, organism-based; parameters: time infinity, dose 10 mg/kg, route intravenous; settings: plasma; method in brief: as §1
[12] = test system: HCT-116; experiment: Antitumor activity against human HCT116 cells xenografted in athymic nude rat assessed as tumor growth inhibition at 20 mg/kg, iv administered every other day from day 10 post tumor-injection for 3 weeks relative to vehicle treated control; format: functional; settings: read-out: TGI
Method in brief: (§3)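 Subcutaneous flank HCT-116 xenografts in nude rats; at Day 1 groups of 10 with mean tumor 301-306 mm³. Tail-vein iv in TPPW (2% Tween-80, 5% propylene glycol, 10% PG-400, 83% water) at 10 mL/kg, weight-adjusted: days 1,3,5,8,10,12,15,17,19 or days 1-4, 8-11, 15-18. Irinotecan control 100 mg/kg ip weekly ×3.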

[13] = Volume of distribution in Nu/Nu rat at 30 mg/kg, iv administered using TPPW as vehicle; format: ADME, organism-based; parameters: dose 30 mg/kg, route intravenous; settings: in vivo; method in brief: as §1
[14] = test system: HCT-116; experiment: Antitumor activity against human HCT116 cells xenografted in athymic nude rat assessed as tumor stasis at 10 to 20 mg/kg, iv administered every other day from day 10 post tumor-injection for 3 weeks measured upto 40 days; format: functional, organism-based
Method in brief: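 HCT-116 flank xenografts in nude rats, groups of 10 at mean 301-306 mm³; iv tail-vein dosing in TPPW at 10 mL/kg on days 1,3,5,8,10,12,15,17,19; tumors followed after dosing stopped, study ending day 42 or day 60.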

[15] = AUC (0 to infinity) in Sprague-Dawley rat at 1 mg/kg, iv administered using PEG400/water as vehicle; format: ADME, organism-based; parameters: time infinity, dose 1 mg/kg, route intravenous; settings: plasma; method in brief: as §2
[16] = Clearance in athymic Nu/Nu rat at 3 mg/kg, iv administered using TPPW as vehicle; format: ADME, organism-based; parameters: dose 3 mg/kg, route intravenous; settings: in vivo; method in brief: as §1
[17] = target: T1, Aurora kinase B; experiment: Inhibition of Aurora kinase B in human HCT116 cells assessed as induction of 8N polyploidy; format: cell-based; settings: HCT-116
[18] = test system: HCT-116; experiment: Antitumor activity against human HCT116 cells xenografted in athymic nude rat assessed as tumor growth inhibition at 5 mg/kg, iv administered QD for 4 days per week followed by 3 days off per week for 3 weeks; format: functional, organism-based; parameters: dose 5 mg/kg; method in brief: as §3
[19] = Volume of distribution in Sprague-Dawley rat at 1 mg/kg, iv administered using PEG400/water as vehicle; format: ADME, organism-based; parameters: dose 1 mg/kg, route intravenous; settings: in vivo; method in brief: as §2
[20] = Clearance in athymic Nu/Nu rat at 30 mg/kg, iv administered using TPPW as vehicle; format: ADME, organism-based; parameters: dose 30 mg/kg, route intravenous; settings: in vivo; method in brief: as §1
[21] = test system: Rattus norvegicus; experiment: Toxicity in athymic nude rat bearing human HCT116 cells assessed as adverse effects at 5 to 10 mg/kg, iv administered QD for 4 days per week followed by 3 days off per week for 3 weeks; format: organism-based, HCT-116; parameters: dose 5-10 mg/kg, route intravenous; settings: in vivo; method in brief: as §3
[22] = test system: HCT-116; experiment: Antitumor activity against human HCT116 cells xenografted in athymic nude rat assessed as tumor growth inhibition at 10 mg/kg, iv administered every other day from day 10 post tumor-injection for 3 weeks relative to vehicle treated control; format: functional; settings: read-out: TGI; method in brief: as §3
[23] = test system: Rattus norvegicus; experiment: Toxicity in athymic nude rat bearing human HCT116 cells assessed body weight loss at 40 mg/kg, iv administered every other day from day 10 post tumor-injection for 3 weeks; format: organism-based, HCT-116; parameters: dose 40 mg/kg, route intravenous; settings: in vivo, 504 h; method in brief: as §3
[24] = AUC (0 to infinity) in Nu/Nu rat at 3 mg/kg, iv administered using TPPW as vehicle; format: ADME, organism-based; parameters: time infinity, dose 3 mg/kg, route intravenous; settings: plasma; method in brief: as §1
[25] = Half life in Sprague-Dawley rat at 1 mg/kg, iv administered using PEG400/water as vehicle; format: ADME, organism-based; parameters: dose 1 mg/kg, route intravenous; settings: in vivo; method in brief: as §2
[26] = Half life in Nu/Nu rat at 3 mg/kg, iv administered using TPPW as vehicle; format: ADME, organism-based; parameters: dose 3 mg/kg, route intravenous; settings: in vivo; method in brief: as §1
[27] = Half life in Nu/Nu rat at 10 mg/kg, iv administered using TPPW as vehicle; format: ADME, organism-based; parameters: dose 10 mg/kg, route intravenous; settings: in vivo; method in brief: as §1
[28] = test system: Rattus norvegicus; experiment: Toxicity in athymic nude rat bearing human HCT116 cells assessed body weight loss up to 20 mg/kg, iv administered every other day from day 10 post tumor-injection for 3 weeks; format: organism-based, HCT-116; parameters: dose 20 mg/kg, route intravenous; settings: in vivo, 504 h; method in brief: as §3
[29] = target: T3, Aurora kinase C (Homo sapiens, UniProt Q9UQB9); experiment: Binding affinity to Aurora kinase C
T3 sequence (Q9UQB9 whole entry): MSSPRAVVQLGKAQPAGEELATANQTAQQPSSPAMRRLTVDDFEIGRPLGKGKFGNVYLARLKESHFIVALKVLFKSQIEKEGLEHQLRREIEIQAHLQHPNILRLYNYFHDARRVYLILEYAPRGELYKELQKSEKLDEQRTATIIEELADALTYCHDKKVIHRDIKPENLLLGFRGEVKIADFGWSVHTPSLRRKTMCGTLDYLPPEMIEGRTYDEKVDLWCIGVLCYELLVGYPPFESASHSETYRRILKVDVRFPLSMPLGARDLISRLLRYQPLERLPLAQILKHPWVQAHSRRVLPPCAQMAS

[30] = Half life in Nu/Nu rat at 30 mg/kg, iv administered using TPPW as vehicle; format: ADME, organism-based; parameters: dose 30 mg/kg, route intravenous; settings: in vivo; method in brief: as §1
[31] = AUC (0 to infinity) in Nu/Nu rat at 30 mg/kg, iv administered using TPPW as vehicle; format: ADME, organism-based; parameters: time infinity, dose 30 mg/kg, route intravenous; settings: plasma; method in brief: as §1
[32] = test system: HCT-116; experiment: Antitumor activity against human HCT116 cells xenografted in athymic nude rat assessed as tumor growth inhibition at 10 mg/kg, iv administered QD for 4 days per week followed by 3 days off per week for 3 weeks; format: functional, organism-based; parameters: dose 10 mg/kg; method in brief: as §3

Cc1cc(Nc2nc(Sc3ccc(NC(=O)CN4CC[C@@H](C(=O)N5CCOCC5)C4)cc3)nn3cccc23)n[nH]1
IC50 [1]: 3.9 nM
Kd [2]: 2.6 nM
Kd [3]: 4 nM
IC50 [4]: 14.6 nM

Cc1cc(Nc2nc(Sc3ccc(NC(=O)CN4CC[C@@H](C(=O)NC5CCCC5)C4)cc3)nn3cccc23)n[nH]1
Vd [5]: 1 L/kg
clearance [6]: 16.9 mL/min/kg
clearance [7]: 20.7 mL/min/kg
fraction unbound [8]: 0.01
IC50 [9]: 2 nM
Vd [10]: 1.1 L/kg
IC50 [1]: 2.3 nM
AUC(0-inf) [11]: 14.6 µM·h
inhibition in vivo at 20 mg/kg [12]: 82%
Vd [13]: 0.84 L/kg
Activity [14]: Active
AUC(0-inf) [15]: 1.8 µM·h
Kd [2]: 1.9 nM
clearance [16]: 27.9 mL/min/kg
inhibition [17]: Dose-dependent effect
Kd [3]: 9.3 nM
TGI [18]: Active
Vd [19]: 3.49 L/kg
clearance [20]: 14.7 mL/min/kg
Activity [21]: Non-toxic
inhibition in vivo at 10 mg/kg [22]: 77%
Activity [23]: > 10%
AUC(0-inf) [24]: 3.2 µM·h
half-life [25]: 9.4 h
half-life [26]: 1.5 h
half-life [27]: 3.8 h
Activity [28]: Non-toxic
Kd [29]: < 10 nM
half-life [30]: 3.4 h
AUC(0-inf) [31]: 62.5 µM·h
TGI [32]: Active
IC50 [4]: 3 nM

Cc1cc(Nc2nc(Sc3ccc(NC(=O)CN4CC[C@@H](C(=O)NC(C)(C)C)C4)cc3)nn3cccc23)n[nH]1
clearance [6]: 48 mL/min/kg
IC50 [1]: 1 nM
Kd [2]: 3.1 nM
Kd [3]: 5.6 nM
IC50 [4]: 6.2 nM

Cc1cc(Nc2nc(Sc3ccc(NC(=O)CN4CC[C@@H](NC(=O)C(C)C)C4)cc3)nn3cccc23)n[nH]1
IC50 [1]: 46.5 nM
Kd [2]: 5.7 nM
Kd [3]: 13.1 nM
IC50 [4]: 114 nM

Cc1cc(Nc2nc(Sc3ccc(NC(=O)CN4CC[C@@H](C(=O)NCCN5CCOCC5)C4)cc3)nn3cccc23)n[nH]1
IC50 [1]: 19 nM
Kd [2]: 2.9 nM
Kd [3]: 6.3 nM
IC50 [4]: 63.2 nM

Cc1cc(Nc2nc(Sc3ccc(NC(=O)CN4CC[C@H](C(=O)N5CCCC5)C4)cc3)nn3cccc23)n[nH]1
IC50 [1]: 16.7 nM
Kd [2]: 1.9 nM
Kd [3]: 10.1 nM
IC50 [4]: 37.6 nM
